Data: ChEMBL document CHEMBL4270524, “Enhanced antimalarial activity of plasmepsin V inhibitors by modification of the P2 position of PEXEL peptidomimetics” (Eur J Med Chem, 2018)
Calls of active or inactive are those of the source. The rule behind the calls is not given here. Square brackets hold non-standard residues; d marks the D form. Peptide text beside a SMILES is read from it. * marks the point of attachment. Dip = N[C@H](C(=O)O)C(c1ccccc1)c1ccccc1; Sta = CC(C)C[C@H](N)[C@@H](O)CC(=O)O; Gly(cPent) = N[C@H](C(=O)O)C1CCCC1; Igl = N[C@H](C(=O)O)C1Cc2ccccc2C1; Chg = N[C@H](C(=O)O)C1CCCCC1; NHPhenethyl = c1ccc(CCN*)cc1; Phg = N[C@H](C(=O)O)c1ccccc1; Tle = CC(C)(C)[C@H](N)C(=O)O; Nva = CCC[C@H](N)C(=O)O; Abu = CC[C@H](N)C(=O)O; Cbz = O=C(OCc1ccccc1)*

Key:
Plasmodium falciparum = assay: Antiplasmodial activity against ring-stage Plasmodium falciparum 3D7 assessed as reduction in parasite viability after 72 hrs by LDH assay; type: functional, organism-based; conditions: 3D7, 72 h
Method in brief: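 Sorbitol-synchronised early ring-stage parasites grown in RPMI-HEPES with L-glutamine and Albumax II, exposed to ten-point compound titrations in DMSO (≤0.02% final) for 72 h. Parasitemia read by LDH activity (NADH consumption) relative to DMSO control. EC50 from 4-parameter variable-slope sigmoidal fit; means and SD of three independent experiments.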

HepG2 = assay: Cytotoxicity against human HepG2 cells after 48 hrs by CellTiter-Glo assay; type: functional, cell-based; conditions: HepG2, 48 h
Method in brief: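 Cells kept in DMEM with 10% FCS at 37 °C, 5% CO2. 1 × 10^4 cells seeded per well and exposed to a 10-point compound titration for 48 h at 37 °C. Viability normalised to DMSO (100%) and 10 µM bortezomib (0%). EC50 given as mean and SD of three experiments.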

[1] = Inhibition of recombinant Plasmodium vivax plasmepsin 5 expressed in High five insect cells using DABCYLRNKRTLAQKQ-E-EDANS as substrate measured after 120 mins by fluorescence assay
Method in brief: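 Enzyme purified by anti-FLAG affinity then Superdex 75 gel filtration. Each well held 2.5 ng enzyme and 12 µM (Km) substrate in 25 mM Tris-HCl/25 mM MES pH 6.4 with 0.005% Tween-20 and 1% DMSO final. Ten-point 1-in-3 compound dilutions. Fluorescence read at ex 340/em 495 nm. IC50 from four-parameter fit constrained to 0 and 100%; mean and SD, n=3.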

[2] = target: Plasmepsin V (Plasmodium falciparum (isolate 3D7)) (UniProt Q8I6Z5); assay: Inhibition of plasmepsin 5 in Plasmodium falciparum 3D7 co-expressing PfEMP3-GFP infected in human erythrocytes assessed as accumulation of uncleaved PfEMP3-GFP at 1 to 10 uM after 3 hrs by immunoblot analysis; type: cell-based
Chain of Plasmepsin V (Plasmodium falciparum (isolate 3D7)) (Q8I6Z5 whole entry, looked up): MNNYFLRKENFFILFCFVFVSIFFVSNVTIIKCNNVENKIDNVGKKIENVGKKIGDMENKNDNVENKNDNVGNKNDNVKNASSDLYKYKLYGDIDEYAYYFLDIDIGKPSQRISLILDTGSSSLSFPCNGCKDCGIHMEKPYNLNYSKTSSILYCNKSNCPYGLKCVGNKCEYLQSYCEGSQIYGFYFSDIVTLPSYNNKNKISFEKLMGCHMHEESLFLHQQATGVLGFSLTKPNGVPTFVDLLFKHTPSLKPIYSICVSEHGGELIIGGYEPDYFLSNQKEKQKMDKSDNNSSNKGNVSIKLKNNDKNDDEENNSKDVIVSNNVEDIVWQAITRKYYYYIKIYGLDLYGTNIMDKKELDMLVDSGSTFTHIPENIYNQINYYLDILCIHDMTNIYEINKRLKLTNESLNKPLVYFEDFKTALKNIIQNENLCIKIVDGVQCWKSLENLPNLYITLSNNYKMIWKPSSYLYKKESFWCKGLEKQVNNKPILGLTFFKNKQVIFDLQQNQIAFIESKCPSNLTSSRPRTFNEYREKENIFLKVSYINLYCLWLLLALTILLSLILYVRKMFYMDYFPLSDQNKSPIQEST
Method in brief: (§1)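 Parasites cultured in O+ erythrocytes at 4% haematocrit in RPMI 1640 with 25 mM HEPES pH 7.4, 0.2% bicarbonate, 0.5% Albumax II under 5% CO2/5% O2 gas at 37 °C. Magnet-purified 24–34 h trophozoites treated 3 h at 37 °C; DMSO vehicle control. Saponin-lysed pellets run on SDS-PAGE and probed with anti-GFP, with HSP70 as loading control. ECL read-out, quantified by densitometry.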

[3] = target: Plasmepsin V (Plasmodium falciparum (isolate 3D7)) (UniProt Q8I6Z5); assay: Inhibition of plasmepsin 5 in Plasmodium falciparum 3D7 co-expressing PfEMP3-GFP infected in human erythrocytes assessed as accumulation of uncleaved PfEMP3-GFP after 3 hrs by immunoblot analysis; type: cell-based; method in brief: as §1
[4] = target: Plasmepsin V (Plasmodium falciparum (isolate 3D7)) (UniProt Q8I6Z5); assay: Inhibition of plasmepsin 5 in Plasmodium falciparum 3D7 co-expressing PfEMP3-GFP infected in human erythrocytes assessed as accumulation of uncleaved PfEMP3-GFP at 1 to 20 uM after 3 hrs by immunoblot analysis; type: cell-based; method in brief: as §1

inhibition [2]	inhibition [3]	inhibition [4]	Compound	EC50 (Plasmodium falciparum)	EC50 (HepG2)	IC50 [1]
			CC(C)C[C@H](NC(=O)[C@@H](NC(=O)[C@H](CCCNC(=N)N)NS(=O)(=O)Cc1ccccc1)C(C)C)[C@@H](O)CC(=O)NCCc1ccccc1	4.03 µM	> 40 µM	0.123 µM
Active			CC(C)C[C@H](NC(=O)[C@@H](NC(=O)[C@H](CCONC(=N)N)NC(=O)OCc1ccccc1)C(C)C)[C@@H](O)CC(=O)NCCc1ccccc1	0.43 µM	> 40 µM	0.019 µM
			CC(C)C[C@H](NC(=O)[C@@H](NC(=O)[C@H](CCCNC(=N)N)NC(=O)OCc1ccccc1)[C@H](C)c1ccccc1)[C@@H](O)CC(=O)NCCc1ccccc1	> 10 µM	35.4 µM	> 10 µM
			CCC(CC)[C@H](NC(=O)[C@H](CCCNC(=N)N)NC(=O)OCc1ccccc1)C(=O)N[C@@H](CC(C)C)[C@@H](O)CC(=O)NCCc1ccccc1	4.11 µM	> 40 µM	0.112 µM
			CC(C)C[C@H](NC(=O)[C@@H](NC(=O)[C@H](CCCNC(=N)N)NC(=O)OCc1ccccc1)[C@H](O)c1ccccc1)[C@@H](O)CC(=O)NCCc1ccccc1	> 10 µM	> 40 µM	6.56 µM
			CC(C)C[C@H](NC(=O)[C@@H](NC(=O)[C@H](CCCNC(=N)N)NC(=O)OCc1ccccc1)C(C)(C)O)[C@@H](O)CC(=O)NCCc1ccccc1	> 10 µM	> 40 µM	3.01 µM
	Active		CC(C)C[C@H](NC(=O)[C@@H](NC(=O)[C@H](CCONC(=N)N)NC(=O)OCc1ccccc1)C1CCCCC1)[C@@H](O)CC(=O)NCCc1ccccc1	0.09 µM	> 40 µM	0.005 µM
		Active	CC(C)C[C@H](NC(=O)[C@@H](NC(=O)[C@H](CCONC(=N)N)NC(=O)OCc1ccccc1)c1ccccc1)[C@@H](O)CC(=O)NCCc1ccccc1	0.07 µM	> 40 µM	0.003 µM
			CC[C@H](C)[C@H](NC(=O)[C@H](CCONC(=N)N)NC(=O)OCc1ccccc1)C(=O)N[C@@H](CC(C)C)[C@@H](O)CC(=O)NCCc1ccccc1	0.18 µM		0.016 µM
			CC(C)C[C@H](NC(=O)[C@H](C)NC(=O)[C@H](CCCNC(=N)N)NC(=O)OCc1ccccc1)[C@@H](O)CC(=O)NCCc1ccccc1 (Cbz-Arg-Ala-[Sta]-NHPhenethyl)	> 10 µM	> 40 µM	7.18 µM
			CC[C@H](C)[C@H](NC(=O)[C@H](CCCNC(=N)N)NC(=O)OCc1ccccc1)C(=O)N[C@@H](CC(C)C)[C@@H](O)CC(=O)NCCc1ccccc1 (Cbz-Arg-Ile-[Sta]-NHPhenethyl)	1.03 µM		0.026 µM
			CC(C)C[C@H](NC(=O)[C@H](CCCNC(=N)N)NC(=O)OCc1ccccc1)C(=O)N[C@@H](CC(C)C)[C@@H](O)CC(=O)NCCc1ccccc1 (Cbz-Arg-Leu-[Sta]-NHPhenethyl)	5 µM	> 40 µM	0.165 µM
			CC(C)C[C@H](NC(=O)[C@H](Cc1ccccc1)NC(=O)[C@H](CCCNC(=N)N)NC(=O)OCc1ccccc1)[C@@H](O)CC(=O)NCCc1ccccc1 (Cbz-Arg-Phe-[Sta]-NHPhenethyl)	> 10 µM	> 40 µM	3.12 µM
			CC(C)C[C@H](NC(=O)[C@H](CO)NC(=O)[C@H](CCCNC(=N)N)NC(=O)OCc1ccccc1)[C@@H](O)CC(=O)NCCc1ccccc1 (Cbz-Arg-Ser-[Sta]-NHPhenethyl)	> 10 µM	> 40 µM	> 10 µM
			CC(C)C[C@H](NC(=O)[C@@H](NC(=O)[C@H](CCCNC(=N)N)NC(=O)OCc1ccccc1)[C@@H](C)O)[C@@H](O)CC(=O)NCCc1ccccc1 (Cbz-Arg-Thr-[Sta]-NHPhenethyl)	> 10 µM	> 40 µM	2.02 µM
			CC(C)C[C@H](NC(=O)[C@@H](NC(=O)[C@H](CCCNC(=N)N)NC(=O)OCc1ccccc1)C(C)C)[C@@H](O)CC(=O)NCCc1ccccc1 (Cbz-Arg-Val-[Sta]-NHPhenethyl)	3.39 µM	> 40 µM	0.116 µM
			CC[C@H](NC(=O)[C@H](CCCNC(=N)N)NC(=O)OCc1ccccc1)C(=O)N[C@@H](CC(C)C)[C@@H](O)CC(=O)NCCc1ccccc1 (Cbz-Arg-[Abu]-[Sta]-NHPhenethyl)	3.14 µM	> 40 µM	0.507 µM
	Active		CC(C)C[C@H](NC(=O)[C@@H](NC(=O)[C@H](CCCNC(=N)N)NC(=O)OCc1ccccc1)C1CCCCC1)[C@@H](O)CC(=O)NCCc1ccccc1 (Cbz-Arg-[Chg]-[Sta]-NHPhenethyl)	1.22 µM	36.7 µM	0.029 µM
			CC(C)C[C@H](NC(=O)[C@@H](NC(=O)[C@H](CCCNC(=N)N)NC(=O)OCc1ccccc1)C(c1ccccc1)c1ccccc1)[C@@H](O)CC(=O)NCCc1ccccc1 (Cbz-Arg-[Dip]-[Sta]-NHPhenethyl)	> 10 µM	> 40 µM	> 10 µM
			CC(C)C[C@H](NC(=O)[C@@H](NC(=O)[C@H](CCCNC(=N)N)NC(=O)OCc1ccccc1)C1CCCC1)[C@@H](O)CC(=O)NCCc1ccccc1 (Cbz-Arg-[Gly(cPent)]-[Sta]-NHPhenethyl)	2.73 µM	> 40 µM	0.055 µM
			CC(C)C[C@H](NC(=O)[C@@H](NC(=O)[C@H](CCCNC(=N)N)NC(=O)OCc1ccccc1)C1Cc2ccccc2C1)[C@@H](O)CC(=O)NCCc1ccccc1 (Cbz-Arg-[Igl]-[Sta]-NHPhenethyl)	6.18 µM	23.5 µM	0.661 µM
			CCC[C@H](NC(=O)[C@H](CCCNC(=N)N)NC(=O)OCc1ccccc1)C(=O)N[C@@H](CC(C)C)[C@@H](O)CC(=O)NCCc1ccccc1 (Cbz-Arg-[Nva]-[Sta]-NHPhenethyl)	2.4 µM		0.116 µM
		Active	CC(C)C[C@H](NC(=O)[C@@H](NC(=O)[C@H](CCCNC(=N)N)NC(=O)OCc1ccccc1)c1ccccc1)[C@@H](O)CC(=O)NCCc1ccccc1 (Cbz-Arg-[Phg]-[Sta]-NHPhenethyl)	1.36 µM	> 40 µM	0.024 µM
			CC(C)C[C@H](NC(=O)[C@@H](NC(=O)[C@H](CCCNC(=N)N)NC(=O)OCc1ccccc1)C(C)(C)C)[C@@H](O)CC(=O)NCCc1ccccc1 (Cbz-Arg-[Tle]-[Sta]-NHPhenethyl)	> 10 µM	> 40 µM	6.7 µM
			O[C@@H](c1cc(C(F)(F)F)nc2c(C(F)(F)F)cccc12)[C@H]1CCCCN1 [(S,R)-MEFLOQUINE]	0.013 µM	9.8 µM	
			CC(C)C[C@H](NC(=O)[C@H](Cc1ccccc1)NC(=O)c1cnccn1)B(O)O [BORTEZOMIB]		0.01 µM	
			CCN(CC)CCCC(C)Nc1ccnc2cc(Cl)ccc12 (centres undefined) [CHLOROQUINE]	0.006 µM	10.1 µM	
